Series [1] is described as follows: Inhibition of Human enterovirus 71 TW/2231/98 recombinant protease 3C expressed in Escherichia coli JM109 competent cells. Further details: species or system Enterovirus A71. The essentials: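 His-tagged EV71 3C protease expressed in E. coli […] and purified on Ni–NTA. Fluorescence read at 538 nm with excitation at 355 nm. Initial velocities over the first 5 min were plotted against inhibitor concentration and fitted to a hyperbolic activity equation to give IC50.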

The subject of series [2] is Enterovirus A71. Briefly: Antiviral activity against Human enterovirus 71 in human rhabdomyosarcoma cells assessed as virus-induced cell death after 72 hrs. It counts as functional, organism-based. The settings on record: Enterovirus A. The method, boiled down:
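RD cells seeded at 1.1×10^5 cells/mL in DMEM with 10% FBS, grown 24-30 h at 37 °C to about 90% confluence. Virus (100 TCID50) mixed with test compound was adsorbed 1 h at 35 °C, then overlaid with DMEM, 2% FBS, 0.1% DMSO for 72 h at 35 °C. Formaldehyde fixation, crystal violet stain, A570. EC50 is 50% reduction of virus-induced cell death versus virus control. Triplicate, at least twice.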

Series [3] deals with RD. Briefly: Cytotoxicity against human RD cells. In kind it is cell-based.
Series [4] can be described thus: Selectivity index, ratio of CC50 for human RD cells to EC50 for Human enterovirus 71. It counts as toxicity, cell-based. The settings on record: for selectivity ratio: RD cells, read-out: Ratio CC50/EC50.
For series [5], the system named is RD. The series can be described thus: Inhibition of Human enterovirus 71 TW/2231/98 recombinant protease 3C in human RD cells at 0.01 to 1 uM after 48 hrs by Western blotting. Conditions: Enterovirus A71. In kind it is cell-based. The method, boiled down: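 Confluent RD cells in DMEM with 10% fetal calf serum were infected with EV71 TW/2231/98 at MOI 0.01 with or without compound at 0.01–1 μM. After 48 h, total lysates were run on 12% SDS–PAGE and blotted with mouse monoclonal anti-3C and anti-β-actin antibodies. Detection used an HRP anti-mouse secondary (1:2000) and ECL.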

Series [6] can be described thus: (§1) Inhibition of Human enterovirus 71 TW/2231/98 recombinant protease 3C expressed in Escherichia coli JM109 competent cells by time dependent assay. Further details: species or system Enterovirus A71. The method, boiled down: (§2)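 Time-dependent inactivation: 0.5 μM 3C protease incubated with 1–10 μM inhibitor in the fluorogenic peptide assay (10 mM MES pH 6.5, 25 °C). Activity loss versus incubation time was fitted to a single exponential to give kobs. Half-life (ln2/kobs) was replotted against reciprocal inhibitor concentration to give kinact and Ki.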

Series [7] deals with Enterovirus A71. The series is described as §1. The method, boiled down:
as §2

The test system of the next series is Echovirus E9. Briefly: Antiviral activity against Human echovirus 9. In kind it is functional, organism-based. Conditions: Enterovirus B.
The test system of a further series is Echovirus E6. Briefly: Antiviral activity against Human echovirus 6. In kind it is functional, organism-based. Conditions: Enterovirus B.

In general, IC50 refers to the concentration that gives 50% inhibition. What is called EC50 is the midpoint of the concentration-response curve. In general, CC50 refers to the concentration that lowers cell viability or growth by half.

Activity calls are given as the source filed them. The rule behind the calls is not given here.

`Cc1ccc(/C=C/C(=O)N[C@@H](Cc2ccccc2)C(=O)N[C@H](C=O)C[C@@H]2CCNC2=O)cc1`: the half-maximal inhibitory concentration (IC50) in series [1] is under 0.5 µM. The EC50 in the series on Enterovirus A71 [2] was 0.026 µM. The CC50 in the series with RD [3] is over 25 µM. Also, the selectivity ratio in series [4] was over 1000. In addition, in the series on RD [5], the outcome was Active.
With `CN(C)c1ccc(/C=C/C(=O)N[C@@H](Cc2ccccc2)C(=O)N[C@H](C=O)C[C@@H]2CCNC2=O)cc1`, the IC50 in [1] is under 0.5 µM. Also, the 50% effective concentration (EC50) with Enterovirus A71 [2] was determined as 0.018 µM. In addition, the 50% cytotoxic concentration (CC50) in the series with RD [3] is over 25 µM. For the same compound, the selectivity ratio in [4] is over 1000.
As to `O=C[C@H](C[C@@H]1CCNC1=O)NC(=O)[C@H](Cc1ccccc1)NC(=O)OCc1ccccc1`, the IC50 in series [1] is under 0.5 µM. Also, the EC50 in the series on Enterovirus A71 [2] is 0.031 µM. The compound further came in with a 50% cytotoxic concentration (CC50) in the series on RD [3] of 23.6 µM.
For the compound `CCOC(=O)/C=C/[C@H](C[C@@H]1CCNC1=O)NC(=O)[C@H](Cc1ccccc1)NC(=O)/C=C/c1ccc(N(C)C)cc1`, in series [1], the half-inhibitory concentration (IC50) is 8.2 µM. Further, the EC50 in the series with Enterovirus A71 [2] came to 2.9 µM. In addition, in the series on RD [3], half-maximal cytotoxicity (CC50) was put at 21.4 µM. In series [6], the Ki was 2.6 µM. Moreover, in the series on Enterovirus A71 [7], the Kinact came out at 0.077 min⁻¹.
On to `O=C[C@H](C[C@@H]1CCNC1=O)NC(=O)[C@H](Cc1ccccc1)NC(=O)/C=C/c1ccc2c(c1)OCO2`, for which the half-maximal inhibitory concentration (IC50) in series [1] was under 0.5 µM. The 50% effective concentration (EC50) with Enterovirus A71 [2] was 0.16 µM. Also, the CC50 with RD [3] is over 25 µM.
For `O=C[C@H](C[C@@H]1CCNC1=O)NC(=O)[C@H](Cc1ccccc1)NC(=O)/C=C/c1ccccc1`, the IC50 in [1] is under 0.5 µM. Besides, the EC50 in the series with Enterovirus A71 [2] is 0.096 µM. In addition, the CC50 with RD [3] was over 25 µM.
Consider `O=C[C@H](C[C@@H]1CCNC1=O)NC(=O)[C@H](Cc1ccccc1)NC(=O)/C=C/c1ccc(Cl)cc1F`, for which the IC50 in [1] is under 0.5 µM. In addition, the EC50 with Enterovirus A71 [2] is 0.007 µM. In the series with RD [3], this compound gave a CC50 of 5.1 µM. In series [4] (rd), the “Ratio CC50/EC50” value is given as 714.
In the case of `CCOC(=O)/C=C/[C@H](C[C@@H]1CCNC1=O)NC(=O)[C@H](Cc1ccccc1)NC(=O)OC(C)(C)C`, the IC50 in series [1] was over 20 µM. In the series on Enterovirus A71 [2], the EC50 was over 20 µM.
For the compound `CCOC(=O)/C=C/[C@H](C[C@@H]1CCNC1=O)NC(=O)[C@@H](CC(=O)[C@@H](NC(=O)c1cc(C)on1)C(C)C)Cc1ccc(F)cc1` [RUPINTRIVIR], the 50% effective concentration (EC50) was 0.015 µM in the series with Echovirus E9 and 0.043 µM in the series on Echovirus E6.
Take `Cc1cc(/C=C/C(=O)N[C@@H](Cc2ccccc2)C(=O)N[C@H](C=O)C[C@@H]2CCNC2=O)no1`: the IC50 in [1] was under 0.5 µM. The concentration for a half-maximal effect (EC50) in the series with Enterovirus A71 [2] is 0.94 µM. In the series with RD [3], this compound gave a CC50 of over 25 µM.
As for `CCOC(=O)/C=C/[C@H](C[C@@H]1CCNC1=O)NC(=O)[C@H](Cc1ccccc1)NC(=O)/C=C/c1ccccc1`, the 50% inhibitory concentration (IC50) in series [1] stood at 10 µM. In the series on Enterovirus A71 [2], the EC50 stood at 1.3 µM. In addition, it took 8 µM to reach half-maximal cytotoxicity in the series on RD [3] (CC50).
On to `CCOC(=O)/C=C/[C@H](C[C@@H]1CCNC1=O)NC(=O)[C@H](Cc1ccccc1)NC(=O)/C=C/c1ccc2c(c1)OCO2`, for which the IC50 in [1] stood at 10.6 µM. Also, in the series on Enterovirus A71 [2], the EC50 is 1.8 µM. The same compound registered a CC50 in the series with RD [3] of over 25 µM.

The record behind these values is ChEMBL document CHEMBL1155789, “Design, synthesis, and evaluation of 3C protease inhibitors as anti-enterovirus 71 agents” (Bioorg Med Chem, 2008).
